# ASAP1 inh: inhibitors of human ASAP1 ArfGAP activity. ASAP1-stimulated ARF1 GTP hydrolysis, GDP FP detection. inhibition, % at 16.5 µM. 0.19% of 360,000 active. AID 624377; in the data active = inhibition above about 25%;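 also: 0% = vehicle with enzyme and substrate and 100% = no enzyme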
# ARFGAP1 inh: rat ARFGAP1 inhibition; Q62848; inhibition, % at 16.5 µM; Arfgap1-stimulated ARF1 GTP hydrolysis, GDP FP detection; AID 651572; 0.26% of 360,000 active;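 active = inhibition above a per-plate limit, mean inhibition of low control wells plus 3 SD, cut at about 25% in these data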;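 also: 0% = DMSO wells with enzyme and 100% = wells lacking Arfgap1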
#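 System: truncated rat Arfgap1 GAP domain / Medium: HEPES-based buffer, pH 7.5 / Also added: N-terminally truncated human ARF1-GTP substrate / Incubation: enzyme reaction 120 min at 25 °C after 20 min preincubation / Measured by: FP of antibody-bound GDP Alexa 633 tracer, ex 620/em 688 nm / Replicates: singlicate, each compound tested once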
# PAFAH1B2 inh: PAFAH1B2 (human) inhibition | P68402 | recombinant PAFAH1B2, FP-rhodamine activity probe, fluorescence polarization | inhibition, % at 3.39 µM | 1.2% of 340,000 active | AID 492953;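 active = inhibition above the mean of all tested compounds plus 3 SD, cut at about 24% in these data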;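 also: 0% = enzyme with DMSO and 100% = wells lacking PAFAH1B2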
# Target sequence (P68402 whole entry, looked up): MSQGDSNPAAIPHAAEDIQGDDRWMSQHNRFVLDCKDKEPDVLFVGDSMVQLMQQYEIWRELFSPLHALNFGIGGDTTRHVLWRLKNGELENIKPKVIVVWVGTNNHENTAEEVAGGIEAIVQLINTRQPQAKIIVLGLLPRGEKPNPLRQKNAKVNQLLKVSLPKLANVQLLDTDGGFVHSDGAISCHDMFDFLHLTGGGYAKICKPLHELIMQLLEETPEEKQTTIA
# pPAFAH inh: pPAFAH (human) enzyme inhibition | Q13093 | recombinant pPAFAH, FP-rhodamine probe fluorescence polarization | inhibition, % at 3.39 µM | 1.5% of 330,000 active;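 active = inhibition above the mean inhibition across the screen plus 3 SD, cut at about 25% in these data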;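 also: inhibitors block binding of the rhodamine activity-based probe so polarization drops; 0% = enzyme with DMSO and 100% = wells lacking pPAFAH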
# Target sequence (Q13093 whole entry, looked up): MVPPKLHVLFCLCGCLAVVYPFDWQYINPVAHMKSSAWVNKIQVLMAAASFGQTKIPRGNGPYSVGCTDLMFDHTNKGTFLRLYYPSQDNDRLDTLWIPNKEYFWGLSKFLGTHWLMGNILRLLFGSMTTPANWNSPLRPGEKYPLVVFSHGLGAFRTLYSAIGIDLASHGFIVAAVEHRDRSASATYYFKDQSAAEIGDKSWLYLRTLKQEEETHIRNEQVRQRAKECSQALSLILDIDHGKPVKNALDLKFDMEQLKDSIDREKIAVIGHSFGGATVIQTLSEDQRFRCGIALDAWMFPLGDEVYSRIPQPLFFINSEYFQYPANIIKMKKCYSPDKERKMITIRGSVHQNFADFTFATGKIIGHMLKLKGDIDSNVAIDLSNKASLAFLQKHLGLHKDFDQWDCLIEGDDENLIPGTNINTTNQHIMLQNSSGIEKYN
# PAFAH2 inh: PAFAH2 (human) inhibition; Q99487; recombinant PAFAH2, FP-rhodamine activity probe, fluorescence polarization; inhibition, % at 3.39 µM; 0.99% of 340,000 active; AID 492956;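 active = inhibition above the mean over all tested compounds plus 3 SD, cut at about 30% in these data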;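 also: inhibitors block probe labeling of enzyme so polarization drops; 0% = enzyme with DMSO and 100% = wells lacking PAFAH2 protein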
# PAFAH1B3 FP inh: blocks human PAF acetylhydrolase 1B catalytic subunit 3; recombinant PAFAH1B3, FP-rhodamine probe, fluorescence polarization; inhibition, % at 3.39 µM; 0.28% of 340,000 active;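 active = inhibition above the screen-wide average of all tested compounds plus 3 SD, cut at about 25% in these data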;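 also: 0% = enzyme with DMSO only and 100% = wells lacking PAFAH1B3 protein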
# pPAFAH confirm: pPAFAH (human) inhibition, confirmed | shares compounds with pPAFAH inh | recombinant pPAFAH, FP-Rh probe fluorescence polarization | inhibition, % at 3.39 µM | 72% of 2,300 active;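 active = mean inhibition of the triplicate above the hit cutoff set for the earlier primary screen, cut at about 25% in these data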;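 also: 0% = enzyme with DMSO and 100% = wells lacking pPAFAH enzyme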
# * hit, by the source's call; . = no result shown. Hits are enriched below; roughly 2.7% of the tested compounds scored in any of these assays.
SMILES,ASAP1 inh,ARFGAP1 inh,PAFAH1B2 inh,pPAFAH inh,PAFAH2 inh,PAFAH1B3 FP inh,pPAFAH confirm
CC(=O)C1=CCN(C)CC1,-5,-6,.,.,.,.,.
Oc1ccc(/C=N/Nc2ccc(Cl)nn2)c(O)c1O,0,-1,1,57*,29,16,12
CCOc1ccc2c(c1)C(=O)c1cc(OCC(=O)O)ccc1-2,1,2,3,37*,1,8,7
CCCN1C(=O)c2n[nH]c(C)c2C1c1ccc2c(c1)OCO2 (stereo not drawn),-13,-3,.,.,.,.,.
CN(C(=O)CSc1nc(O)cc(=O)n1C1CCCC1)c1ccccc1,6,7,4,48*,-9,8,8
COc1ccccc1CNS(=O)(=O)CCNC1CC1,-13,8,6,.,-5,4,.
CCCNC(=O)C(CC)NC(=O)c1cccc([N+](=O)[O-])c1 (stereo not drawn),-5,3,15,4,5,11,.
CC(NCC(=O)NC(=O)NC1CCCC1)c1ccc(Cl)cc1Cl (stereo not drawn),-8,-11,8,58*,11,10,3
O=S(=O)(Nc1ccc(O)c(Sc2nc3ccccc3s2)c1)c1ccc(F)cc1,16,16,14,52*,-3,-8,40*
Cc1ccccc1CN1[C@@H](C)[C@H](c2ccccc2)Oc2cccc(N3CCCC3)c2S1(=O)=O,9,11,.,.,.,.,.
CCCCNC(=O)c1ccc2nc(-c3ccco3)c(-c3ccco3)nc2c1,7,-11,17,61*,29,20,23
CC(=O)N1CCn2c3c(c4cc(C)ccc42)CCCC31 (stereo not drawn),-2,-4,9,8,1,8,.
O=C(O)CCc1nc2cc3ccccc3cc2[nH]1,-4,-8,4,-1,7,7,.
O=C(COC(=O)c1ccc(Cl)nc1)Nc1ccc(S(=O)(=O)N2CCCC2)cc1,5,-5,2,-2,2,2,.
COCCCNc1c2c3c(cccc3[nH]c1=O)C(=O)c1ccccc1-2,1,-4,109*,106*,136*,134*,84*
O=C(Cn1c(=O)n(Cc2ccco2)c(=O)c2c3c(sc21)CCCCC3)Nc1ccccc1,7,-13,0,3,-3,-3,.
CC1(C)OC(=O)C(=Cc2ccc(-c3ccc(Cl)c(C(=O)O)c3)o2)C(=O)O1,-6,-11,4,9,8,10,.
Cc1ccc(NC(=O)C(OC(=O)c2ccc(F)cc2)c2ccccc2)cc1Cl (stereo not drawn),16,1,-1,-2,-14,9,.
Cc1cc2c(c(=O)o1)[C@@]1(C(=O)N(C)c3cccc(Br)c31)C1=C(CCCC1=O)O2,-5,3,.,.,.,.,.
Cc1[nH]c2ccc(C(=O)OCC(=O)NC3(C#N)CCCCC3)cc2c1C,-19,13,2,45*,86*,7,43*
CCc1ccc(NC(=O)Nc2ccc3c(c2)N(C)C(=O)CS3)cc1,16,5,0,37*,-2,5,24
CCOC(=O)CN1C(=O)[C@]2(OCCC=C[C@H]2C)c2ccccc21,-1,-4,.,.,.,.,.
COc1ccc(C(=O)N2CCC[C@@H]2C(=O)N2CCC[C@@H]2C(=O)NCc2ccccc2)cc1F,-13,-10,.,.,.,.,.
CC(C)[C@H](NC(=O)[C@H](C)NC(=O)OC(C)(C)C)C(=O)N1CCC2CCN(Cc3ccccc3)CC21 (stereo partly drawn),10,16,.,.,.,.,.
CC(=O)C1=C(C)N(Cc2ccc(F)cc2)C(=S)NC1c1ccccc1 (stereo not drawn),-4,1,.,.,.,.,.
SMILES,ASAP1 inh,ARFGAP1 inh,PAFAH1B2 inh,pPAFAH inh,PAFAH2 inh,PAFAH1B3 FP inh,pPAFAH confirm
CCOc1ccc2cc(C#N)c(SCC(=O)N3CCOCC3)nc2c1,-4,6,0,82*,1,7,6
COC(=O)c1cc2c(c3c4cc(OC)ccc4n(S(=O)(=O)c4ccc(F)cc4)c13)C(=O)N(Cc1ccccc1)C2,-16,-4,.,.,.,.,.
O=C(NN1C(=O)/C(=C/C=C/c2ccco2)SC1=S)c1ccccc1O,-17,-14,19,78*,59*,26*,67*
Clc1ccc2ccc3cccnc3c2n1,-4,3,6,.,13,3,.
O=C(O)CSc1cc(C(=O)c2cc(F)ccc2O)cn2c(=O)c3c(-c4ccccc4)csc3nc12,-10,-9,-26,53*,-32,-41,65*
O=C(Cn1c(=O)n(Cc2ccco2)c(=O)c2c3c(sc21)CCCCC3)c1ccccc1,.,.,-1,37*,18,1,11
N#CC1=C(N)N2C(=C(C#N)C1c1ccc(Br)cc1)Nc1ccccc12 (stereo not drawn),2,-3,.,63*,.,.,71*
CCOC(=O)C1CCN(CC(O)COCc2ccc(Cl)cc2)CC1 (stereo not drawn),6,14,3,3,0,1,.
Cn1cccc1/C=C1\SC(=S)N(NC(=O)c2ccccc2O)C1=O,1,-4,0,11,14,7,.
O=C1c2cccc(O)c2C(=O)c2c(O)cc(CO)cc21,.,.,.,10,.,.,.
O=C(O)c1cc([N+](=O)[O-])ccc1NCc1ccccc1,-10,-12,13,3,3,3,.
Cc1cc(C)c(Nc2cc(S(=O)(=O)O)c(N)c3c2C(=O)c2ccccc2C3=O)c(C)c1,-9,-8,63*,89*,83*,46*,92*
CCOc1ccc(CCN2C(=O)C(=O)N([C@@H](Cc3ccccc3)CN3CCC[C@H]3CN3C(=O)C(=O)NC[C@@H]3Cc3ccccc3)C[C@@H]2Cc2ccccc2)cc1,2,-11,.,.,.,.,.
O=C(c1ccccc1)N1CCC2CCN(S(=O)(=O)c3ccccc3)CC21 (stereo not drawn),-6,1,.,.,.,.,.
COc1ccccc1N1C(=O)c2ccc(C(=O)Nc3nccs3)cc2C1=O,8,3,.,43*,.,.,1
Fc1ccc(-[n+]2nc(Nc3ccccc3)sc2-c2c(Cl)cccc2Cl)cc1,-10,9,1,51*,9,5,22
C=CCc1cc(C=Nc2ccc(N3CCOCC3)cc2)cc(OCC)c1O,-8,-3,6,.,0,9,.
COc1cc(OC)c(C(=O)OCC(=O)Nc2cccc(S(=O)(=O)NC3=NCCCCC3)c2)cc1OC,1,-7,2,.,14,-2,.
Cc1ccc(S(=O)(=O)N2[C@@H](c3ccc(Cl)cc3)C(C(=O)O)=CC[C@H]2c2ccc(C(C)C)cc2)cc1,-19,-25,93*,3,16,8,.

# From PubChem
